ChEMBL document CHEMBL2169850, “3,6-bis(3-alkylguanidino)acridines as DNA-intercalating antitumor agents” (Eur J Med Chem, 2012)
Active and inactive are the calls of the source. No cut-off for these calls is given here.

Tests used:
[1] = test system: HL-60; assay: Cell cycle arrest in human HL60 cells assessed as accumulation at G1 phase at 25 uM incubated for 72 hrs by flow cytometry (reference value: 47.02 +/- 6.19%); type: functional
[2] = test system: HL-60; assay: Cell cycle arrest in human HL60 cells assessed as accumulation at G2/M phase at 25 uM incubated for 72 hrs by flow cytometry (reference value: 12.68 +/- 3.21%); type: functional
[3] = test system: HL-60; assay: Antiproliferative activity against human HL60 cells assessed as cell number at 15 uM incubated for 72 hrs by Coulter counting method; type: functional
Procedure, shortened: (§1)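 HL-60 cells in RPMI with 10% heat-inactivated FCS, antibiotics and amphotericin, 37 °C, 5% CO2, seeded in 60 mm dishes. Compound added at 5, 15 or 25 µM for 24, 48 or 72 h. Absolute cell counts taken by Coulter counter and expressed as percentage of untreated control. Mean ± SD of at least three independent experiments; one-way ANOVA with Tukey test, p < 0.05.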

[4] = test system: HL-60; assay: Cell cycle arrest in human HL60 cells assessed as accumulation at S phase at 25 uM incubated for 48 hrs by flow cytometry (reference value: 45.29 +/- 1.23%); type: functional
[5] = test system: HL-60; assay: Drug uptake in human HL60 cells with necrotic morphology at 50 uM incubated for 18 hrs by fluorescence microscopy; type: ADME, cell-based; details: hl-60, 18 h
Procedure, shortened: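 HL-60 cells were treated with 50 µM compound for 18 h, washed with PBS, resuspended in HBSS and mounted as native slides. Cells were imaged by inverted fluorescence microscopy at 40×, with excitation 360/40 and emission 470/40. The fluorescence channel was merged with brightfield images.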

[6] = test system: HL-60; assay: Cell cycle arrest in human HL60 cells assessed as accumulation at G1 phase at 5 uM incubated for 24 hrs by flow cytometry (reference value: 35.96 +/- 1.63%); type: functional
[7] = test system: HL-60; assay: Cell cycle arrest in human HL60 cells assessed as accumulation at S phase at 5 uM incubated for 72 hrs by flow cytometry (reference value: 40.30 +/- 3.15%); type: functional
[8] = test system: HL-60; assay: Antiproliferative activity against human HL60 cells assessed as cell number at 5 uM incubated for 72 hrs by Coulter counting method; type: functional; procedure, shortened: as §1
[9] = test system: HL-60; assay: Cell cycle arrest in human HL60 cells assessed as accumulation at S phase at 15 uM incubated for 48 hrs by flow cytometry (reference value: 45.29 +/- 1.23%); type: functional
[10] = test system: HL-60; assay: Cell cycle arrest in human HL60 cells assessed as accumulation at G1 phase at 15 uM incubated for 24 hrs by flow cytometry (reference value: 35.96 +/- 1.63%); type: functional
[11] = test system: Nucleic Acid; assay: Binding affinity to calf thymus DNA by spectrofluorimetric titration assay; type: nucleic-acid assay; details: Bos taurus
Procedure, shortened: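 Fluorescence titration at 25 °C in 0.01 M Tris, pH 7.4. Compound (9.58 × 10^-6 M) was titrated with ctDNA from 0 to 2.57 × 10^-4 M bp, excited at 384 nm, and emission recorded from 400 to 600 nm. K and n were obtained from McGhee–von Hippel fits of Scatchard data.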

[12] = test system: Nucleic Acid; assay: Binding affinity to calf thymus DNA assessed as melting temperature at 12.4 uM by thermal denaturation study; type: nucleic-acid assay; details: Bos taurus
[13] = test system: HL-60; assay: Cell cycle arrest in human HL60 cells assessed as accumulation at G2/M phase at 5 uM incubated for 24 hrs by flow cytometry (reference value: 19.62 +/- 0.96%); type: functional
[14] = test system: HL-60; assay: Cell cycle arrest in human HL60 cells assessed as accumulation at G2/M phase at 5 uM incubated for 72 hrs by flow cytometry (reference value: 12.68 +/- 3.21%); type: functional
[15] = test system: Nucleic Acid; assay: Binding affinity to calf thymus DNA assessed as hypochromacity at 12.8 uM by UV-visible absorption spectroscopy; details: Bos taurus
[16] = target: T1, DNA topoisomerase 1 (Homo sapiens) (UniProt P11387); assay: Inhibition of human topoisomerase 1 assessed as reduction in pBR322 DNA relaxation of relaxation at 60 uM by DNA unwinding assay
T1 sequence (whole entry): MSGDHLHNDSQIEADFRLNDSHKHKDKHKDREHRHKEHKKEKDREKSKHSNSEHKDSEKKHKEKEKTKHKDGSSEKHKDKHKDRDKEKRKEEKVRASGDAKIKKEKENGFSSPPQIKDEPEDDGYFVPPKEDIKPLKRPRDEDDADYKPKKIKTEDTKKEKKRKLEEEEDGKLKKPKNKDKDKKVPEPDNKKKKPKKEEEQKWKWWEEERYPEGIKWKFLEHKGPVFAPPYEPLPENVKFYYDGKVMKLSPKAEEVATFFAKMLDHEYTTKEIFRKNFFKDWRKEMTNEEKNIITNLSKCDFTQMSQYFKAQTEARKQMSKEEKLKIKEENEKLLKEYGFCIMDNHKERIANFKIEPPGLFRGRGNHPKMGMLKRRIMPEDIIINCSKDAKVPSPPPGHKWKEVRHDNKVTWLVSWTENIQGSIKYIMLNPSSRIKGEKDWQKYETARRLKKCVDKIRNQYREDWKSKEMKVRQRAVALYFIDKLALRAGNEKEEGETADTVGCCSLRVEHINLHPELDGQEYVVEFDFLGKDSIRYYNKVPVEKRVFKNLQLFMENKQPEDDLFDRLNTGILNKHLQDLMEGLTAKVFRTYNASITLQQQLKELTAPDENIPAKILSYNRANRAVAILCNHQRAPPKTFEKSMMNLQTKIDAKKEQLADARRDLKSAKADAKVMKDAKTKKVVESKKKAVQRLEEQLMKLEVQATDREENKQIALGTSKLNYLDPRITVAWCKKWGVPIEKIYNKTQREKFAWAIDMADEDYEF

[17] = test system: HL-60; assay: Cell cycle arrest in human HL60 cells assessed as accumulation at G2/M phase at 25 uM incubated for 24 hrs by flow cytometry (reference value: 19.62 +/- 0.96%); type: functional
[18] = test system: HL-60; assay: Cell cycle arrest in human HL60 cells assessed as accumulation at G1 phase at 25 uM incubated for 48 hrs by flow cytometry (reference value: 38.29 +/- 0.22%); type: functional
[19] = test system: Nucleic Acid; assay: Binding affinity to calf thymus DNA at 11 to 58 uM by LD spectroscopy; type: nucleic-acid assay; details: Bos taurus
Procedure, shortened: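 Flow LD spectra were recorded in a Couette cell (1 mm path) from 210 to 550 nm at 25 °C in 10 mM Tris. ctDNA was modified by compound at 11–58 × 10^-6 M.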

[20] = test system: HL-60; assay: Cell cycle arrest in human HL60 cells assessed as accumulation at S phase at 5 uM incubated for 48 hrs by flow cytometry (reference value: 45.29 +/- 1.23%); type: functional
[21] = test system: Nucleic Acid; assay: Binding affinity to calf thymus DNA increase in DNA viscosity at 12 to 60 uM by viscosimetric titration assay; type: nucleic-acid assay; details: Bos taurus
Procedure, shortened: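 Relative viscosity of ctDNA (3.11 × 10^-8 M) with compound at 12–60 × 10^-6 M was measured by automated microviscometry in a 1.6 mm capillary at 25 °C, in 10 mM Tris, pH 7.4. Solution density was also measured.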

[22] = test system: HL-60; assay: Cell cycle arrest in human HL60 cells assessed as accumulation at G2/M phase at 25 uM incubated for 48 hrs by flow cytometry (reference value: 16.42 +/- 1.03%); type: functional

Row | K [11] | Tm [12] | Activity [15] | Topoisomerase 1 inhibition (active/inactive) [16] | Activity [19] | Structure (SMILES) | Activity [1] | Activity [2] | Activity [3] | Activity [4] | Drug uptake [5] | Activity [6] | Activity [7] | Activity [8] | Activity [9] | Activity [10] | Activity [13] | Activity [14] | Activity [17] | Activity [18] | Activity [20] | further results
1 | 5.26 ×10⁵ /M | 84 °C | 23% | Active | Active | CCNC(=N)Nc1ccc2cc3ccc(NC(=N)NCC)cc3nc2c1.Cl.Cl.O | inactive | inactive | 84.97% | inactive | Active | inactive | inactive | 79.32% | inactive | inactive | inactive | inactive | inactive | inactive | inactive | Activity [21]: Active; Activity [22]: inactive
2 | 1.25 ×10⁵ /M | 89 °C | 42% | Active | Active | CCCCCCNC(=N)Nc1ccc2cc3ccc(NC(=N)NCCCCCC)cc3nc2c1.Cl.Cl.O | 73.59% | 3.91% | 33.13% | 27.77% | Active | 36.31% | 43.6% | 57.54% | 27.52% | 41.77% | 16.37% | 7.47% | 10.37% | 65.72% | 43.54% | Activity [21]: Active; Activity [22]: 6.51%
